Measurements reported in ChEMBL document CHEMBL4842356, “Discovery, optimization, and target identification of novel coumarin derivatives as HIV-1 reverse transcriptase-associated ribonuclease H inhibitors” (Eur J Med Chem, 2021).

Legend:
[1] = tested on: Human immunodeficiency virus 1; assay: Antiviral activity against wild type HIV1 3B infected in human MT4 cells assessed as protection against virus-induced cytopathic effect incubated for 5 days by MTT assay; type: functional, organism-based; settings: Human immunodeficiency virus 1, 3B, MT4, 120 h
Outline: (§1)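 MT-4 cells (exponentially growing, resuspended at 6 × 10⁵ cells/mL) were seeded onto serial five-fold compound dilutions and infected with 100–300 CCID₅₀ virus stock, or given medium only (mock). Viability was read by MTT at 540 and 690 nm five days after infection, using the median OD of three wells. EC₅₀ is 50% protection from viral cytopathicity. CC₅₀ is 50% loss of viability in mock-infected cells.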

[2] = tested on: Human immunodeficiency virus 1; assay: Antiviral activity against HIV1 harboring reverse transcriptase K103N mutant infected in human MT4 cells assessed as protection against virus-induced cytopathic effect incubated for 5 days by MTT assay; type: functional, organism-based; settings: Human immunodeficiency virus 1, MT4, 120 h
Outline: (§2)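 MT-4 cells (exponentially growing, resuspended at 6 × 10⁵ cells/mL) exposed to serial five-fold compound dilutions, then infected with mutant HIV-1 stock at 100–300 CCID₅₀; mock-infected wells run in parallel for cytotoxicity. Viability read by MTT at 540 and 690 nm on day 5. Median OD of three wells used; EC₅₀ is the concentration giving 50% protection from viral cytopathicity.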

[3] = tested on: Human immunodeficiency virus 1; assay: Antiviral activity against HIV1 L1001 infected in human MT4 cells assessed as protection against virus-induced cytopathic effect incubated for 5 days by MTT assay; type: functional, organism-based; settings: Human immunodeficiency virus 1, L1001, MT4, 120 h; outline: as §2
[4] = tested on: Human immunodeficiency virus 1; assay: Antiviral activity against HIV1 harboring reverse transcriptase V106A/F227 mutant infected in human MT4 cells assessed as protection against virus-induced cytopathic effect incubated for 5 days by MTT assay; type: functional, organism-based; settings: Human immunodeficiency virus 1, MT4, 120 h; outline: as §2
[5] = tested on: Human immunodeficiency virus 1; assay: Antiviral activity against HIV1 harboring reverse transcriptase Y188L mutant infected in human MT4 cells assessed as protection against virus-induced cytopathic effect incubated for 5 days by MTT assay; type: functional, organism-based; settings: Human immunodeficiency virus 1, MT4, 120 h; outline: as §2
[6] = tested on: Human immunodeficiency virus 1; assay: Antiviral activity against HIV1 RES056 infected in human MT4 cells assessed as protection against virus-induced cytopathic effect incubated for 5 days by MTT assay; type: functional, organism-based; settings: Human immunodeficiency virus 1, RES056, MT4, 120 h; outline: as §1
MT4 = assay: Cytotoxicity against mock-infected human MT4 cells assessed as reduction in cell viability measured after 5 days by MTT assay; type: functional; settings: MT4, 120 h, time 5 day; outline: as §1
[7] = tested on: Human immunodeficiency virus 1; assay: Antiviral activity against HIV1 harboring reverse transcriptase E138K mutant infected in human MT4 cells assessed as protection against virus-induced cytopathic effect incubated for 5 days by MTT assay; type: functional, organism-based; settings: Human immunodeficiency virus 1, MT4, 120 h
[8] = target: Human immunodeficiency virus type 1 reverse transcriptase (Human immunodeficiency virus 1, UniProt Q72547); assay: Inhibition of wild type HIV1 Reverse transcriptase RNase H expressed in Escherichia coli using 5'-UUUUUUUUUAGGAUACAUAUGGUUAAAGU-3' oligonucleotide as substrate and DNA21P as primer in presence of [gamma32P]-ATP by PAGE analysis
Outline: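 Wild-type HIV-1 BH10 RT was expressed in E. coli and purified. RNase H activity was measured on a 31-nt RNA, 5′-³²P-labelled, annealed to a 21-nt DNA (31T/21P). Cleaved substrate was quantified without inhibitor (5% DMSO) and with compound over 0.2–100 µM. IC₅₀ values were taken from dose-response curves.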

[9] = tested on: Human immunodeficiency virus 2; assay: Antiviral activity against HIV2 ROD infected in human MT4 cells assessed as protection against virus-induced cytopathic effect incubated for 5 days by MTT assay; settings: Human immunodeficiency virus 2, ISOLATE ROD, MT4, 120 h
[10] = tested on: Human immunodeficiency virus 1; assay: Antiviral activity against HIV1 harboring reverse transcriptase Y181C mutant infected in human MT4 cells assessed as protection against virus-induced cytopathic effect incubated for 5 days by MTT assay; type: functional, organism-based; settings: Human immunodeficiency virus 1, MT4, 120 h; outline: as §2

Structure (SMILES)	EC50 [1] [µM]	EC50 [2] [µM]	EC50 [3] [µM]	EC50 [4] [µM]	EC50 [5] [µM]	EC50 [6] [µM]	CC50 (MT4) [µM]	EC50 [7] [µM]	IC50 [8] [µM]	EC50 [9] [µM]	EC50 [10] [µM]
Cc1ccnc2c1NC(=O)c1cccnc1N2C1CC1 [NEVIRAPINE]	1.9	2.85	0.7	> 5.78	> 2.97	> 15	> 15	–	–	–	–
COC(=O)c1cc(NC(=O)c2cc3cc([N+](=O)[O-])c(O)c(O)c3oc2=O)ccc1O	3.94	5.62	16.5	101	44.3	–	> 300	22.5	12.3	169	22.4
